Six compounds from ChEMBL document CHEMBL3797062, “Diterpenes from the Trunk of Abies holophylla and Their Potential Neuroprotective and Anti-inflammatory Activities” (J Nat Prod, 2016) can be followed below.

As a reminder, the IC50 is the concentration that gives 50% inhibition.

Data set [1] in a line: Cytotoxicity in LPS-activated mouse BV2 cells assessed as cell viability at 20 uM after 24 hrs by MTT assay. In kind it is cell-based. To be noted: bv-2, 24 h. In a few lines:
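Mouse microglial BV2 cells were seeded at 4 × 10^4 cells/well, treated with or without compound, stimulated with LPS (100 ng/mL), and incubated for 24 h. Viability was read by MTT assay, as the reduction of yellow MTT to purple formazan by viable cells.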
(In general: Formazan colour is commonly taken as a measure of viable cells.)

A short description of data set [2]: Cytotoxicity in human SKOV3 cells by SRB assay. In kind it is functional, cell-based. The note with it: SK-OV-3. On the technique in general: The SRB assay estimates cell density from bound dye.
The next data set deals with SK-MEL-2. Description: Cytotoxicity in human SK-MEL-2 cells by SRB assay. In kind it is functional, cell-based.
The test system of another data set is A549. As to the kind of experiment: Cytotoxicity in human A549 cells by SRB assay. In kind it is functional, cell-based.
The nature of data set [3]: (§1) Antiinflammatory activity in mouse BV2 cells assessed as inhibition of LPS-induced NO production after 24 hrs by Griess assay. The note with it: BV-2, 24 h. In kind it is functional, cell-based. In a few lines:
(§2)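 BV2 microglia seeded at 4 × 10^4 cells/well, given compound at various concentrations with LPS (100 ng/mL), incubated 24 h. Nitrite in the medium read with Griess reagent (0.1% N-1-naphthylethylenediamine dihydrochloride, 1% sulfanilamide in 5% phosphoric acid, equal volume of supernatant), absorbance at 570 nm after 10 min. Sodium nitrite standard curve. IC50 derived. L-NMMA positive control.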
(Nitrite, measured by Griess reagent, commonly stands in for NO production.)

Data set [4] in a line: Cytotoxicity in human HCT116 cells by SRB assay. In kind it is functional, cell-based. To be noted: HCT-116.
A further data set concerns C6. Description: Neuroprotective activity in rat C6 cells assessed as induction of NGF release at 20 uM after 24 hrs by ELISA. In kind it is functional. In a few lines:
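C6 glioma cells seeded at 1 × 10^5 cells/well. After 24 h, treated with compound at 20 μM in serum-free DMEM for a further 24 h. NGF secreted into the conditioned medium quantified by ELISA and expressed as % of untreated control (100%). 6-Shogaol positive control. Means ± SD of three independent experiments run in triplicate.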

Data set [5] can be described thus: Cytotoxicity in rat C6 cells assessed as cell viability at 20 uM after 24 hrs by MTT assay. In kind it is cell-based. To be noted: read-out: Activity. An outline of the steps:
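C6 glioma cells seeded at 1 × 10^5 cells/well. After 24 h, switched to serum-free DMEM with compound at 20 μM for a further 24 h. Viability by MTT, expressed as % of untreated control. Means ± SD of three independent experiments.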

The next data set relates to C6 (Rattus norvegicus). As to the kind of experiment: Neuroprotective activity in rat C6 glioma cells assessed as induction of NGF release at 20 uM for 24 hrs.
The next data set relates to BV-2. The data set is described as §1. In kind it is functional, cell-based. In a few lines: as §2

Activity calls are given as the source filed them. No cut-off for these calls is given here. Some results are limits rather than exact numbers.

`CC(C)[C@]12C=C3C(=O)C[C@H]4[C@](C)(C(=O)O)CCC[C@]4(C)[C@@]3(CC1)OO2`: the Activity result in data set [1] is recorded as “Non-toxic”. In addition, the IC50 in data set [2] was above 10 µM; with SK-MEL-2, above 10 µM; in the data set on A549 it was above 10 µM; in data set [3] it was 30.1 µM; in data set [4] it was above 10 µM.
As for `CC(C)[C@]12C=C3CC[C@H]4[C@](C)(C(=O)O)CCC[C@]4(C)[C@@]3(CC1)OO2`, the Activity result in data set [1] is “Non-toxic”; in the data set with C6 it was 175.9%. Moreover, the IC50 in data set [2] was above 10 µM; with SK-MEL-2, above 10 µM; in the data set with A549 it was above 10 µM; in [3] it was 57.3 µM; in data set [4] it was above 10 µM. Further, the viability at 24 h, 20 µM in data set [5] is 109%.
Regarding `CCCCC/C=C/C(=O)CCc1ccc(O)c(OC)c1` [SHOGAOL], in the data set with C6 (Rattus norvegicus), the Activity stood at 141.8%. Moreover, in data set [5], the viability at 24 h, 20 µM is 119%.
For the compound `CC(C)C1=C[C@@]2(O)CC[C@@H]3[C@](C)(CCC[C@@]3(C)C(=O)O)[C@H]2CC1=O`, the Activity result in [1] is “Non-toxic”; in the data set with C6, 166.1%. For the same compound, the half-maximal inhibitory concentration (IC50) in [2] was above 10 µM; in the data set on SK-MEL-2 it was above 10 µM; in the data set on A549 it was above 10 µM; in [3], 56.1 µM; in data set [4] it was above 10 µM. In data set [5], the viability at 24 h, 20 µM came to 91.2%.
As to `CC(C)c1ccc2c(c1)C(=O)C[C@H]1[C@](C)(C(=O)O)CCC[C@]21C`, the IC50 (in [2]; with SK-MEL-2; in the data set on A549; in data set [4]) was above 10 µM in each case. Besides, the Activity in the data set with C6 is listed as 201.8%. In addition, in the data set with BV-2, the inhibition entry is “inactive”. Moreover, in data set [5], the viability at 24 h, 20 µM turned out to be 104%.
Consider `CC(C)[C@]1(O)C=C2C(=O)C[C@@H]3[C@](C)(CCC[C@@]3(C)C(=O)O)[C@H]2CC1`, for which the IC50 (in data set [2]; in the data set on SK-MEL-2; in the data set on A549; in [4]) was above 10 µM throughout. Moreover, the Activity with C6 is listed as 175.6%. Besides, the inhibition result in the data set with BV-2 is “inactive”. Besides, the viability at 24 h, 20 µM in data set [5] was found to be 94.5%.
